# H69AR inhibit: growth inhibitors of human H69AR lung tumor cells; AID 598; H69AR lung tumor viability, ATP luminescence, 72 h; hits give low values; viability, % at 10 µM; actives 6% (n = 85,000);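 active = viability at or below 40%; inactive = viability above 40%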;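 note: multidrug resistant small cell line overexpressing MRP-1 efflux transporter; 100% = mean luminescence of untreated control wells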
# Phagocytosis inh: blocks phagocytosis by macrophages | actives 0.07% (n = 110,000) | inhibition, % at 5 µM | J774A.1 macrophage IgG-bead phagocytosis, imaging;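 active = inhibition above the mean of the plate negative controls plus 5 SD, cut at about 13% in these data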;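 note: phagocytic index as fraction of beads internalized from green versus red external bead signal; plate controls were DMSO negative control for no effect and cytochalasin-D positive control for full effect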
# Lung fibro prol: blocks proliferation of human lung fibroblasts; LL 47 human lung fibroblast viability, ATP luminescence; hits give low values; viability, % at 10 µM; actives 1.1% (n = 85,000); AID 719;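 active = viability at or below 50% in the single dose screen; inactive = viability above 50%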;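 note: compound exposure lasted 72 h before the ATP readout; 100% = median luminescence of untreated cell-only wells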
#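 Material: human LL 47 lung fibroblast cells; quantity: 1,150 cells/well; medium: IMEM plus 15% FBS; doses: 0.1% DMSO in all compound wells; timing: overnight attachment after seeding, then 72 h compound exposure at 37 °C; detection: CellTiter-Glo luminescence; measure: % viability of median cell-only signal; controls: cell-only wells, no compound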
# bCat KO growth: beta-catenin-lacking colon tumor cell growth suppression. HCT116 beta-catenin knockout viability, CellTiter-Glo, 60 h; hits give low values. viability, % at 10 µM. actives 1.5% (n = 140,000);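 active = viability at or under a set limit, the compound median less 4 SD, cut at about 6% in these data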;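 note: 0% = Hyamine 1622 control at 20 µM and 100% = untreated cell control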
# HUVEC prolif 384: inhibitors of human endothelial cell proliferation; actives 1.1% (n = 86,000); HUVEC proliferation, CellTiter-Glo luminescence, 72 h; hits give low values; viability, % at 10 µM (by protocol);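 active = viability at or below 30%; inactive = viability above 30%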;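 note: 100% = median luminescence of DMSO-only cell control wells on each plate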
# HCT116 PTEN-null: growth suppressors of cells with PTEN tumor suppressor deletion; HCT116 PTEN-null viability, CellTiter-Glo, 60 h; hits give low values; viability, % at 10 µM; actives 1.2% (n = 140,000); AID 827;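 active = viability at or below a set limit, 4 SD under the median of all tested compounds, cut at about 3.7% in these data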;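 note: PTEN knockout HCT116 line with beta catenin targeted HCT116 as companion control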
# Numbers without * were called inactive; · = no result shown. Only a selection was taken, and hits are over-represented in it overall.
SMILES,H69AR inhibit,Phagocytosis inh,Lung fibro prol,bCat KO growth,HUVEC prolif 384,HCT116 PTEN-null
CC(C)n1cc(/C=C2/NC(=O)N(c3cccc(Cl)c3)C2=O)c2ccccc21,18.2*,·,80.3,28.8,56.8,26.7
OC(CNCCc1ccc(C(F)(F)F)cc1)COc1cccc2ccccc12 (centres undefined),·,-5.5,·,1.7*,·,1.7*
CC(=O)c1sc(NC(=O)C2(F)C(F)(F)C(F)(F)C(F)(F)C(F)(F)C2(F)F)nc1C,12.5*,-1.2,54.1,16.1,45.1,12.7
CN(C)S(=O)(=O)N1CCN(C(=O)c2cccs2)CC1,103.9,1.5,102.1,98.4,104.3,84.3
CC(NCc1ccc(-c2ccccc2)cc1)C(O)c1ccccc1 (centres undefined),·,-4.9,·,2.8*,·,5.9
COc1cccc2cc(-c3nnc(SCC(=O)Nc4cc(C(F)(F)F)ccc4Cl)n3N)oc12,7.6*,-1.7,88.3,51.0,68.5,45.4
Cc1nc2nc(C)c(CCC(=O)NCc3ccc4c(c3)OCO4)c(C)n2n1,26.4*,0.4,99.5,107.0,95.7,98.2
Oc1c(N=Nc2ccccn2)ccc2ccccc12,·,·,·,1.8*,·,2.0*
CS(=O)(=O)N(CC(=O)N1CCCCC1)c1sc2c(c1C#N)CCCC2,93.5,·,96.6,85.5,94.8,70.3
COC(=O)C(C)Sc1snnc1-c1ccccc1 (centres undefined),102.7,-0.6,98.4,94.0,98.0,101.6
Cc1c(C(=O)Nc2ccc(F)cc2)oc2ccc(S(=O)(=O)N3CC(C)CC(C)C3)cc12 (centres undefined),12.2*,·,61.3,2.1*,51.3,9.2
CN(CC(=O)Nc1ccc(C#N)cc1)Cc1ccc(Cl)cc1,97.5,-0.9,101.7,78.8,96.1,67.8
COc1ccc(-c2[nH]ncc2-c2ccc(Cl)cc2)c(O)c1,14.3*,1.3,88.0,89.4,51.8,71.7
Cc1cccc(C)c1NC(=O)CC(NCCc1ccccc1)C(=O)O (centres undefined),·,-3.8,·,92.0,·,98.9
CCN(CC)CC(=O)Nc1ccc(-c2nc3cc(NC(=O)CN(CC)CC)ccc3o2)cc1,61.3,-1.7,43.6*,7.6,105.5,7.0
O=C(O)CC1CCS(=O)(=O)C1 (centres undefined),99.7,-0.4,99.7,91.3,102.9,95.0
Cc1ccc(N=C2C(=S)N(c3ccc(C)cc3)C(=N)N2/N=C/c2ccc(Cl)cc2)cc1,2.7*,·,84.6,87.0,74.8,90.0
Cc1ccccc1Nc1nc(N)nc(CSc2nc3ccccc3c(=O)n2C)n1,94.5,0.6,100.2,90.2,100.3,75.4
COc1ccc(-c2cc(-c3ccccc3)c(C#N)c(S(C)=O)n2)cc1 (centres undefined),2.3*,-0.8,2.7*,1.1*,6.8*,1.3*
Cc1nn(Cc2c(Cl)cccc2Cl)c(C)c1NC(=O)c1cc(C(C)C)on1,7.7*,-0.4,34.8*,64.0,71.6,30.4
COC(=O)c1cccc(NS(=O)(=O)c2ccc(OC)cc2)c1C,22.8*,·,85.7,23.1,59.7,27.3
CCOC(=O)Cc1csc(NC(=O)NC2(C(F)(F)F)Oc3ccccc3O2)n1,16.7*,-0.4,61.8,37.2,67.8,35.2
COc1cccc(C2SCC(=O)N2c2ccc(Br)cc2)c1OC (centres undefined),·,-15.1,·,81.7,·,90.8
CC1CCc2sc3ncn4nc(C(=O)NCc5ccco5)nc4c3c2C1 (centres undefined),67.3,1.3,93.7,89.6,89.5,91.1
COc1ccc(C)cc1NS(=O)(=O)c1ccc(NS(=O)(=O)c2ccc(NC(C)=O)cc2)cc1,94.2,3.9,97.8,98.2,92.8,98.2
SMILES,H69AR inhibit,Phagocytosis inh,Lung fibro prol,bCat KO growth,HUVEC prolif 384,HCT116 PTEN-null
Cc1noc2ncnc(Sc3c(Cl)cccc3Cl)c12,15.9*,0.0,48.8*,10.7,51.8,8.1
c1ccc(-c2nc(-c3ccccn3)no2)cc1,42.1,·,56.3,23.0,54.9,24.9
C=CCNc1nc2c3ccccc3n(C(C)=O)c2s1,69.8,-0.4,99.6,86.6,88.5,86.0
O=S(=O)(N/N=C/c1cn(Cc2ccccc2)c2ccccc12)c1ccccc1,44.7,0.3,84.7,48.6,74.9,20.0
S=c1sc(SCCOc2ccccc2)nn1-c1ccccc1,·,-3.5,·,75.8,·,78.5
COc1ccc(Nc2ncc(C(=O)N3CCC(C(N)=O)CC3)c3ccccc23)cc1,101.0,·,100.5,91.0,93.7,102.4

# Screens (PubChem BioAssay)
